Assay results published in ChEMBL document CHEMBL1275447 (Antimicrob Agents Chemother, 2008).
≈ marks a conversion by molar mass, not a printed value. Calls of active or inactive are those of the source. The calls are words filed in the database; no cut-off is given here.

What was measured:
[1] = tested on: Pseudomonas aeruginosa; test: Antibacterial activity against Pseudomonas aeruginosa isolate 968 by microdilution method; assay type: functional
[2] = tested on: Pseudomonas aeruginosa; test: Antibacterial activity against Pseudomonas aeruginosa isolate 1055 by microdilution method; assay type: functional
[3] = tested on: Pseudomonas aeruginosa; test: Antibacterial activity against Pseudomonas aeruginosa isolate 896 by microdilution method; assay type: functional
[4] = fT>MIC in human infected with Pseudomonas aeruginosa isolate 1050 at 500 mg administered as 1 hr infusion; assay type: functional
[5] = fT>MIC in human infected with Pseudomonas aeruginosa isolate 935 at 500 mg administered as 4 hr infusion; assay type: functional
[6] = fT>MIC in neutropenic mouse infected with Pseudomonas aeruginosa isolate 944 at 500 mg administered as 1 hr infusion; assay type: functional
In short: (§1)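 Free-drug time above MIC simulated from one-compartment mouse serum PK (25.2% protein binding). The mice were cyclophosphamide-neutropenic and uranyl nitrate-renally impaired. Regimen was subcutaneous 10, 15, 2.5, 1.25, 0.5, 0.25 mg/kg at 0, 0.5, 2.5, 4, 5.5, 7 h, repeated every 8 h over 24 h.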

[7] = Cmax in healthy human at 500 mg administered as 1 hr infusion; assay type: ADME, organism-based; design: dose 500 mg; conditions: in vivo, iv
[8] = fT>MIC in human infected with Pseudomonas aeruginosa isolate 931 at 500 mg administered as 4 hr infusion; assay type: functional
[9] = fT>MIC in neutropenic mouse infected with Pseudomonas aeruginosa isolate 979 at 500 mg administered as 4 hr infusion; assay type: functional
In short: (§2)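 Mouse fT>MIC was modelled with first-order one-compartment serum PK and 25.2% binding. Mice were neutropenic (cyclophosphamide) with uranyl nitrate renal impairment. Subcutaneous doses were 5.5, 2.25, 4.5, 4.5, 4.5, 4.5, 0.75, 0.375 mg/kg at 0, 0.5, 1.5, 2.5, 3.5, 4.5, 6, 7.5 h per 8-h interval over 24 h.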

[10] = fT>MIC in human infected with Pseudomonas aeruginosa isolate 979 at 500 mg administered as 1 hr infusion; assay type: functional
[11] = tested on: Pseudomonas aeruginosa; test: Antibacterial activity against Pseudomonas aeruginosa isolate 1060 by fractionation study; assay type: functional
[12] = fT>MIC in neutropenic mouse infected with Pseudomonas aeruginosa isolate 1036 at 500 mg administered as 1 hr infusion; assay type: functional
[13] = fT>MIC in neutropenic mouse infected with Pseudomonas aeruginosa isolate 869 at 500 mg administered as 1 hr infusion; assay type: functional; in short: as §1
[14] = fT>MIC in human infected with Pseudomonas aeruginosa isolate 1006 at 500 mg administered as 1 hr infusion; assay type: functional
[15] = AUC in healthy human at 500 mg administered as 1 hr infusion; assay type: ADME, organism-based; conditions: plasma, iv
[16] = fT>MIC in neutropenic mouse infected with Pseudomonas aeruginosa isolate 1062 at 500 mg administered as 1 hr infusion; assay type: functional; in short: as §1
[17] = Tmax in Pseudomonas aeruginosa ATCC 27853 infected neutropenic ICR mouse at 150 mg/kg, sc administered as single dose 2 hrs postinfection by HPLC; assay type: ADME, organism-based; design: dose 150 mg/kg, route subcutaneous; conditions: in vivo
In short: (§3)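 Neutropenic mice (cyclophosphamide ip 150 and 100 mg/kg, 4 and 1 days before inoculation) with uranyl nitrate 5 mg/kg ip 3 days before, for renal impairment. Thigh infection with ATCC 27853 at 10⁶ CFU/ml, 0.1 ml per thigh. Single sc doses 2 h later. Intracardiac blood from 6–12 mice per time point, eight time points over 4 h. Serum assayed by HPLC (linear 0.5–40 μg/ml). One-compartment first-order fit.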

[18] = tested on: Pseudomonas aeruginosa; test: Antibacterial activity against Pseudomonas aeruginosa isolate 869 by microdilution method; assay type: functional
[19] = fT>MIC in neutropenic mouse infected with Pseudomonas aeruginosa isolate 869 at 500 mg administered as 4 hr infusion; assay type: functional; in short: as §2
[20] = fT>MIC in neutropenic mouse thigh infection model at 4 to 8 ug/ml after 24 hrs; assay type: functional; in short: as §1
[21] = Cmax in Pseudomonas aeruginosa ATCC 27853 infected neutropenic ICR mouse at 50 mg/kg, sc administered as single dose 2 hrs postinfection by HPLC; assay type: ADME, organism-based; design: dose 50 mg/kg, route subcutaneous; conditions: in vivo; in short: as §3
[22] = fT>MIC in neutropenic mouse infected with Pseudomonas aeruginosa isolate 1055 at 500 mg administered as 1 hr infusion; assay type: functional; in short: as §1
[23] = fT>MIC in human infected with Pseudomonas aeruginosa isolate 869 at 500 mg administered as 1 hr infusion; assay type: functional
[24] = fT>MIC in human infected with Pseudomonas aeruginosa isolate 1062 at 500 mg administered as 4 hr infusion; assay type: functional
[25] = Clearance in Pseudomonas aeruginosa ATCC 27853 infected neutropenic ICR mouse at 10 mg/kg, sc administered as single dose 2 hrs postinfection; assay type: ADME, organism-based; design: dose 10 mg/kg, route subcutaneous; conditions: in vivo; in short: as §3
[26] = tested on: Pseudomonas aeruginosa; test: Antibacterial activity against Pseudomonas aeruginosa isolate 936 by microdilution method; assay type: functional
[27] = tested on: Pseudomonas aeruginosa; test: Antibacterial activity against Pseudomonas aeruginosa isolate 931 at 4 ug/ml after 24 hrs; assay type: functional, organism-based
[28] = fT>MIC in neutropenic mouse infected with Pseudomonas aeruginosa isolate 993 at 500 mg administered as 1 hr infusion; assay type: functional; in short: as §1
[29] = tested on: Pseudomonas aeruginosa; test: Antibacterial activity against Pseudomonas aeruginosa isolate 1050 by microdilution method; assay type: functional
In short: (§4)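 CLSI broth microdilution in cation-adjusted Mueller-Hinton broth (20–25 mg/liter Ca, 10–12.5 mg/liter Mg). Standard inoculum 10⁵ CFU/ml, incubated in ambient air. Clinical hospital isolates.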

[30] = fT>MIC in neutropenic mouse infected with Pseudomonas aeruginosa isolate 1050 at 500 mg administered as 1 hr infusion; assay type: functional; in short: as §1
[31] = fT>MIC in human infected with Pseudomonas aeruginosa isolate 1036 at 500 mg administered as 1 hr infusion; assay type: functional
[32] = tested on: Pseudomonas aeruginosa; test: Antibacterial activity against Pseudomonas aeruginosa isolate 1005 by microdilution method; assay type: functional; in short: as §4
[33] = fT>MIC in human infected with Pseudomonas aeruginosa isolate 869 at 500 mg administered as 4 hr infusion; assay type: functional
[34] = tested on: Pseudomonas aeruginosa; test: Antibacterial activity against Pseudomonas aeruginosa isolate 1036 by microdilution method; assay type: functional
[35] = fT>MIC in neutropenic mouse infected with Pseudomonas aeruginosa isolate 1052 at 500 mg administered as 4 hr infusion; assay type: functional; in short: as §2
[36] = fT>MIC in human infected with Pseudomonas aeruginosa isolate 1005 at 500 mg administered as 1 hr infusion; assay type: functional
[37] = fT>MIC in human infected with Pseudomonas aeruginosa isolate 896 at 500 mg administered as 1 hr infusion; assay type: functional
[38] = fT>MIC in human infected with Pseudomonas aeruginosa isolate 906 at 500 mg administered as 1 hr infusion; assay type: functional
[39] = fT>MIC in neutropenic mouse infected with Pseudomonas aeruginosa isolate 1082 at 500 mg administered as 4 hr infusion; assay type: functional; in short: as §2
[40] = tested on: Pseudomonas aeruginosa; test: Antibacterial activity against Pseudomonas aeruginosa isolate 944 by fractionation study; assay type: functional
[41] = fT>MIC in human infected with Pseudomonas aeruginosa isolate 1082 at 500 mg administered as 4 hr infusion; assay type: functional
[42] = fT>MIC in neutropenic mouse infected with Pseudomonas aeruginosa isolate 968 at 500 mg administered as 4 hr infusion; assay type: functional; in short: as §2
[43] = tested on: Pseudomonas aeruginosa; test: Antibacterial activity against Pseudomonas aeruginosa isolate 944 at 4 ug/ml after 24 hrs; assay type: functional, organism-based

Compound: C[C@@H](O)[C@H]1C(=O)N2C(C(=O)O)=C(S[C@@H]3CN[C@H](CNS(N)(=O)=O)C3)[C@H](C)[C@H]12 [DORIPENEM]
- MIC [1]: 16 µg/mL (≈ 38 µM)
- MIC [2]: 0.5 µg/mL (≈ 1.19 µM)
- MIC [3]: 8 µg/mL (≈ 19 µM)
- fT>MIC [4]: 27.5%
- fT>MIC [5]: 80%
- fT>MIC [6]: 30%
- Cmax [7]: 21800 ng/mL
- fT>MIC [8]: 55%
- fT>MIC [9]: 70%
- fT>MIC [10]: 40%
- MIC [11]: 2.75 µg/mL (≈ 6.54 µM)
- fT>MIC [12]: 42.5%
- fT>MIC [13]: 90%
- fT>MIC [14]: 17.5%
- AUC at 1 h [15]: 32600 ng·h/mL
- fT>MIC [16]: 75%
- Tmax [17]: 13.2 min
- MIC [18]: 0.25 µg/mL (≈ 0.595 µM)
- fT>MIC [19]: 100%
- fT>MIC [20]: 20%
- Cmax [21]: 59.7 µg/mL
- fT>MIC [22]: 75%
- fT>MIC [23]: 90%
- fT>MIC [24]: 95%
- CL/F [25]: 11.2 mL/min/kg
- MIC [26]: 8 µg/mL (≈ 19 µM)
- Activity [27]: inactive
- fT>MIC [28]: 100%
- MIC [29]: 4 µg/mL (≈ 9.51 µM)
- fT>MIC [30]: 30%
- fT>MIC [31]: 40%
- MIC [32]: 1 µg/mL (≈ 2.38 µM)
- fT>MIC [33]: 100%
- MIC [34]: 2 µg/mL (≈ 4.76 µM)
- fT>MIC [35]: 82.5%
- fT>MIC [36]: 55%
- fT>MIC [37]: 17.5%
- fT>MIC [38]: 40%
- fT>MIC [39]: 82.5%
- MIC [40]: 3 µg/mL (≈ 7.13 µM)
- fT>MIC [41]: 80%
- fT>MIC [42]: 0%
- Activity [43]: inactive
